Measurements from ChEMBL document CHEMBL1154792, “chi-Conopeptide pharmacophore development: toward a novel class of norepinephrine transporter inhibitor (Xen2174) for pain” (J Med Chem, 2009).
Activity calls are given as the source filed them. No cut-off for these calls is given here.

Target: Sodium-dependent noradrenaline transporter (Homo sapiens, UniProt P23975)
Assay: Displacement of [3H]nisoxetine from human NET expressed in COS7 cells
Format: cell-based
Settings: COS-7
Outline: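 Membranes from COS-7 cells transfected with human NET were incubated with [3H]nisoxetine (4.3 nM) with or without peptide (1 nM to 100 μM, triplicate) for 1 h at RT. Filter-retained radioactivity was counted by liquid scintillation, and values are given as pIC50. Data are means of 2–5 experiments in triplicate; peptide concentration was set by calibrated HPLC at 214 nm.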

Chain of Sodium-dependent noradrenaline transporter (P23975 whole entry): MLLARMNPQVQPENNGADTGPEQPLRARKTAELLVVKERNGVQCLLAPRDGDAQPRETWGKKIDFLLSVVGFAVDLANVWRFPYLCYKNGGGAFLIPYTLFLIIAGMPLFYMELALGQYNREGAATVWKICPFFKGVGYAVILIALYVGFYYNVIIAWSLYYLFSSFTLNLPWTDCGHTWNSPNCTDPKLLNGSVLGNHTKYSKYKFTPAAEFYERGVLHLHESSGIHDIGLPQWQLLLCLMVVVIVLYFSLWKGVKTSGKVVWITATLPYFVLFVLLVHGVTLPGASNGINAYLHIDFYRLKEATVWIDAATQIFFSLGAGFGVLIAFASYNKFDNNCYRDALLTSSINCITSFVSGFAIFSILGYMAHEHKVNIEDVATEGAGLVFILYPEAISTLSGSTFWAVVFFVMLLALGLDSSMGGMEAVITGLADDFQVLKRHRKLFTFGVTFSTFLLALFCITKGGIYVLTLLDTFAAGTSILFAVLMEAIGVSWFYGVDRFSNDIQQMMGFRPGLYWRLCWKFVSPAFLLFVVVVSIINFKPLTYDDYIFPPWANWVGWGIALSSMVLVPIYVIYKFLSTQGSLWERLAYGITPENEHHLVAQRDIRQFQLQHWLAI

CC(C)C[C@@H]1NC(=O)[C@H](CCCCN)NC(=O)[C@H](Cc2ccc(O)cc2)NC(=O)CNC(=O)C[C@@H]2CSSC[C@H](CC(=O)N[C@@H](Cc3cnc[nH]3)C(=O)N3CC[C@H](O)[C@H]3C(=O)N[C@H](CC(=O)O)CSSC[C@H](NC(=O)[C@@H](NC(=O)CNC(=O)[C@@H]3CCC(=O)N3)C(C)C)CC(=O)N2)NC1=O
Activity: inactive
